Activity calls are given as the source filed them. No cut-off for these calls is given here.
Tests used:
U-937 [1] = experiment: Induction of apoptosis in human U937 cells at 25 uM after 30 hrs; format: functional
Method in brief: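 Apoptosis read as caspase 3 activation by FACS, in U937 cells (RPMI, 10% fetal calf serum, 200000 cells/mL) exposed to 25 µM for 30 h.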

U-937 [2] = experiment: Induction of granulocytic differentiation in human U937 cells assessed as CD11c expression at 0.5 uM after 30 hrs; format: functional
Method in brief: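 U937 cells treated for 30 h, then stained with PE-conjugated CD11c (PE mouse IgG1 as control) for 30 min at 4 °C in the dark and resuspended in PBS with PI (0.25 µg/mL). Read-out is percent CD11c-positive/PI-negative cells, with dead PI-positive cells excluded. Coloured compounds limited the top dose to 5 µM or lower.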

RmtA = RmtA (Emericella nidulans, UniProt Q5VLE3); experiment: Inhibition of Aspergillus nidulans RmtA
RmtA, sequence (Q5VLE3 whole entry, the tested form may be a part): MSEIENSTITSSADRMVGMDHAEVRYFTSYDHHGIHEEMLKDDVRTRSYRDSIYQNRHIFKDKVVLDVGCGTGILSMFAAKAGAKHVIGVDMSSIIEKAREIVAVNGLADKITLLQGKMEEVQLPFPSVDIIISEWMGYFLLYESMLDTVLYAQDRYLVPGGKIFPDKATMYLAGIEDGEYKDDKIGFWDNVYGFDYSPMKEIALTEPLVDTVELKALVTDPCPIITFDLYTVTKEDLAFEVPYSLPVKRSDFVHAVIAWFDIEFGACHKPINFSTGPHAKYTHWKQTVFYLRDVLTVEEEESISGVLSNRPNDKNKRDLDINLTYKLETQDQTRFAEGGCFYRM
Method in brief: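 Enzyme was GST-RmtA fusion expressed in E. coli BL21 and glutathione-affinity purified (500 ng), preincubated with compound for 15 min at room temperature. Then 20 µg chicken erythrocyte core histones and 0.55 µCi [3H]AdoMet were added, 30 min at 30 °C. Stopped with 25% TCA, filtered, counted by liquid scintillation.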

[3] = target: T1, Histone-arginine methyltransferase CARM1 (Homo sapiens) (UniProt Q86X55); experiment: Inhibition of human recombinant CARM1 assessed as poly(A) binding protein 1 methylation at 100 uM
T1 sequence (whole entry): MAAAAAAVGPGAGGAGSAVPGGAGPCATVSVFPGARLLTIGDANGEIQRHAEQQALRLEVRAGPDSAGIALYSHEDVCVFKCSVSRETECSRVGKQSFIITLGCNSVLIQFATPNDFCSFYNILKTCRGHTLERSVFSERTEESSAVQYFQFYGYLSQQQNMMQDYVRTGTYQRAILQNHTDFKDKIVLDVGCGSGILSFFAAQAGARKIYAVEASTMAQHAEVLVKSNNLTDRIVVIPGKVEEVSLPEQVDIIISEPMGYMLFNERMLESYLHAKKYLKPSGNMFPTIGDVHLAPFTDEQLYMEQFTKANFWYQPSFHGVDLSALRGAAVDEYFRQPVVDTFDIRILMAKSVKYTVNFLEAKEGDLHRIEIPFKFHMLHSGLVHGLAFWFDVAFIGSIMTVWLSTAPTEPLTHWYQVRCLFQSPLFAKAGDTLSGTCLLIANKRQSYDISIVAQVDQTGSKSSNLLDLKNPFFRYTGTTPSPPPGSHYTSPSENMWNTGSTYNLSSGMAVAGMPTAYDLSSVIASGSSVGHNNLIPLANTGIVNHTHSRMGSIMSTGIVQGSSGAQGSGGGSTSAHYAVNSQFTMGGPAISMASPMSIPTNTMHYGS
Method in brief: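 Recombinant enzymes (0.2 µg) with substrate (0.5 µg: Npl3p for PRMT1, PABP1 for CARM1, histone H3 for SET7), 0.5 µM [3H]AdoMet and 100 µM compound in PBS pH 7.4 with 3.3% v/v DMSO, 90 min at 30 °C. Products separated by 10% SDS-PAGE, transferred to PVDF, detected by fluorography on film overnight.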

U-937 [4] = experiment: Inhibition of histone H3K4 methylation in human U937 cells at 50 uM after 24 hrs; format: functional, cell-based
Method in brief: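 U937 cells treated at 50 µM for 24 h. Histones extracted with Triton buffer, then 0.2 M HCl overnight at 4 °C. 3–10 µg run on 15% SDS-PAGE and immunoblotted with anti-monomethyl-H3K4, monomethyl-H4R3 or dimethyl-H3R17 (1:500, overnight 4 °C), ECL detection. Loading controls: total H4 (H3K4), Ponceau Red (Arg marks).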

U-937 [5] = experiment: Inhibition of human p300/CBP in U937 cells at 50 uM assessed as histone H3 acetylation; format: cell-based
Method in brief: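 Source was U937 nuclear extract (10 µg per assay) as p300/CBP HAT, with histone H3 substrate and compound at 50 µM or DMSO control for 90 min. Acetyl-H3 detected by indirect ELISA, quantified against acetylated H3 peptide standard curves, […].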

[6] = target: T2, NAD-dependent protein deacetylase sirtuin-1 (Homo sapiens) (UniProt Q96EB6); experiment: Inhibition of human SIRT1 at 25 uM
T2 sequence (whole entry): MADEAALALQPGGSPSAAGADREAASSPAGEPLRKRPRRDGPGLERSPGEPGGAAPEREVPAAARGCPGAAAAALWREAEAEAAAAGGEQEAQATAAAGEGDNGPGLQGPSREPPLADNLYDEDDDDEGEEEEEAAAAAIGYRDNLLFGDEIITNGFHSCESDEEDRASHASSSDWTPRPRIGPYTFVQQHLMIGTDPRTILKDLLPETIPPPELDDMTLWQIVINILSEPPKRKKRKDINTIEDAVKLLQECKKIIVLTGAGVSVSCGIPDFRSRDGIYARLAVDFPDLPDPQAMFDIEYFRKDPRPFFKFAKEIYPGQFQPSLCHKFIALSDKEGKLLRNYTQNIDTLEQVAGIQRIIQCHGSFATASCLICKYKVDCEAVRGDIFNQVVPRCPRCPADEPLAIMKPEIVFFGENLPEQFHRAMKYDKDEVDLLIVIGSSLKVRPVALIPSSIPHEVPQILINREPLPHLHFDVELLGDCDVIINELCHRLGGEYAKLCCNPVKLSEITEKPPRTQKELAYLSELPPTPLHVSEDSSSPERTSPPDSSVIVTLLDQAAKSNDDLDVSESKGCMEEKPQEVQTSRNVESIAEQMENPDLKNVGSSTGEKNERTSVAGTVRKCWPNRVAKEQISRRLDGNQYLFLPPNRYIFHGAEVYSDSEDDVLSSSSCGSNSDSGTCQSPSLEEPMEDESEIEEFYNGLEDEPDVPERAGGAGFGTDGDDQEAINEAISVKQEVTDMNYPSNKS
Method in brief: (§1)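 Fluorescent two-stage assay. SIRT1 (1 U/well) or SIRT2 (5 U/well) with Fluor de Lys-SIRT1/2 substrate, NAD+ and compound at 25 µM, 37 °C for 2 h. Developer II containing nicotinamide then stopped the reaction and generated signal, read at ex 360/em 460 nm.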

[7] = target: T3, NAD-dependent protein deacetylase sirtuin-2 (Homo sapiens) (UniProt Q8IXJ6); experiment: Inhibition of human SIRT2 at 25 uM; method in brief: as §1
T3 sequence (whole entry): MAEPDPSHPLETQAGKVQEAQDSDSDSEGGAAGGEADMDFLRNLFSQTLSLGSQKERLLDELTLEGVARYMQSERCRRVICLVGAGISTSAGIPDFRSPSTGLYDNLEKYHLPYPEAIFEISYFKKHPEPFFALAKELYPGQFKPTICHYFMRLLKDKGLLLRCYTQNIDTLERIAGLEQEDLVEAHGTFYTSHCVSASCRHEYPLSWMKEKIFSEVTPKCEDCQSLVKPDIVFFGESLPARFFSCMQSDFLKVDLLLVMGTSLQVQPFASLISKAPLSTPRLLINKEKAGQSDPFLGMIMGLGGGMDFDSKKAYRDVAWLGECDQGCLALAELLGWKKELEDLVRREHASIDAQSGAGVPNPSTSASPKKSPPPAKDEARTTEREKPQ

IC50 (RmtA): 29 µM
Activity [3]: Active
inhibition [6]: 62%
inhibition [7]: 67%
SMILES: O=C1/C(=C/c2cc(Br)c(O)c(Br)c2)COC/C1=C\c1cc(Br)c(O)c(Br)c1
Activity (U-937 [1]): 27.9%
Activity (U-937 [2]): 59%
Activity (U-937 [4]): Active
inhibition (U-937 [5]): 61%

— ChEMBL document CHEMBL1144710, “epigenetic multiple ligands: mixed histone/protein methyltransferase, acetyltransferase, and class III deacetylase (sirtuin) inhibitors” (J Med Chem, 2008)
